Legend:
[1] = molecular target: T1, Glutathione S-transferase Mu 1 (Mus musculus) (UniProt P10649); assay: GST activity in the cytosols of the forestomach of ICR/Ha mice was determined by using 1-Chloro-2,4-dinitrobenzene as the substrate; type: functional, tissue-based; settings: Stomach
T1 sequence (whole entry): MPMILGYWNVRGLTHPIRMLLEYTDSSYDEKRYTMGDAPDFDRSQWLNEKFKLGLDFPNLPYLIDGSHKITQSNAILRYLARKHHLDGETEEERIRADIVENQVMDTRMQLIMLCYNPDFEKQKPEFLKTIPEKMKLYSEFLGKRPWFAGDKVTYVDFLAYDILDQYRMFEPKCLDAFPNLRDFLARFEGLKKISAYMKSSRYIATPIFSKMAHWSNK
Summary of the method: (§1)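 Mice (6-8 wk, groups of 4-5, semipurified diet) dosed po once daily for 3 days with 10 μmol in 0.2 mL cottonseed oil/10% ethanol. Vehicle-only controls. Killed 24 h after the last dose. Tissue homogenized in phosphate buffer pH 7.5, then spun at 100000g for 1 h to give cytosol. CDNB conjugation read at 340 nm, 30 °C, pH 6.5 phosphate, 5 mM GSH, 1 mM CDNB. Units µmol/min/mg protein, mean ± SD; ratio = treated/control.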

[2] = molecular target: T1, Glutathione S-transferase Mu 1 (Mus musculus); assay: Ratio is the compound /control(Specific activity in liver(GST)); type: functional, tissue-based; summary of the method: as §1
Mus musculus [3] = species: Mus musculus; assay: Ratio is the compound /control(SH in small bowel mucosa); type: functional
Summary of the method: (§2)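 Same dosing: 10 μmol po daily for 3 days in cottonseed oil/10% ethanol, vehicle controls, tissues taken 24 h after the last dose. Homogenate (phosphate pH 7.5) used at once. Ellman method: equal volume 4% sulfosalicylic acid, then supernatant plus 9 volumes of 0.1 mM DTNB in 0.1 M phosphate pH 8.0. Read spectrophotometrically. Units µmol SH/g tissue, mean ± SD; ratio = treated/control.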

[4] = Tissue acid-soluble sulfhydryl levels of liver of ICR/Ha mice.; type: functional, Mus musculus; summary of the method: as §2
[5] = molecular target: T1, Glutathione S-transferase Mu 1 (Mus musculus); assay: GST activity in the cytosols of the lung of ICR/Ha mice was determined by using 1-Chloro-2,4-dinitrobenzene as the substrate; type: functional; summary of the method: as §1
Mus musculus [6] = species: Mus musculus; assay: Tissue acid-soluble sulfhydryl levels of small bowel mucosa of ICR/Ha mice; type: functional; summary of the method: as §2
[7] = molecular target: T1, Glutathione S-transferase Mu 1 (Mus musculus); assay: Ratio is the compound /control(Specific activity in forestomach); type: functional, tissue-based; settings: Stomach; summary of the method: as §1
[8] = Ratio is the compound /control(SH level in liver); type: functional, Mus musculus; summary of the method: as §2
Mus musculus [9] = species: Mus musculus; assay: GST activity in the cytosols of small bowel mucosa of ICR/Ha mice was determined by using 1-Chloro-2,4-di nitrobenzene as the substrate; type: functional; summary of the method: as §1
[10] = molecular target: T1, Glutathione S-transferase Mu 1 (Mus musculus); assay: Ratio is the compound /control(Specific activity in lung); type: functional; summary of the method: as §1
[11] = molecular target: T1, Glutathione S-transferase Mu 1 (Mus musculus); assay: GST activity in the cytosols of liver of ICR/Ha mice, using 1-Chloro-2,4-dinitrobenzene as substrate; type: functional, tissue-based; summary of the method: as §1
[12] = molecular target: T1, Glutathione S-transferase Mu 1 (Mus musculus); assay: Ratio is the compound /control(Specific activity in small bowel mucosa(GST)); type: functional; summary of the method: as §1
Mus musculus [13] = species: Mus musculus; assay: Tissue acid-soluble sulfhydryl levels of small bowel mucosa of ICR/Ha mice.; type: functional; summary of the method: as §2
[14] = molecular target: T1, Glutathione S-transferase Mu 1 (Mus musculus); assay: GST activity in the cytosols of small bowel mucosa of ICR/Ha mice was determined by using 1-Chloro-2,4-di nitrobenzene as the substrate.; type: functional; summary of the method: as §1
[15] = Tissue acid-soluble sulfhydryl levels of liver of ICR/Ha mice; type: functional, Mus musculus; summary of the method: as §2
Mus musculus [16] = species: Mus musculus; assay: GST activity in the cytosols of small bowel mucosa of ICR/Ha mice was determined by using 1-Chloro-2,4-dinitrobenzene as the substrate.; type: functional; summary of the method: as §1

| SMILES | Specific activity (uM min-1 (mg of protein)-1) [1] | Ratio [2] | Specific activity (uM min-1 (mg of protein)-1) [5] | Ratio [7] | Ratio [10] | Specific activity (uM min-1 (mg of protein)-1) [11] | Ratio [12] | Specific activity (uM min-1 (mg of protein)-1) [14] | Ratio (Mus musculus [3]) | SH level [4] | SH level (Mus musculus [6]) | Ratio [8] | Specific activity (Mus musculus [9]) | SH level (Mus musculus [13]) | SH level [15] | Specific activity (Mus musculus [16]) |
| --- | --- | --- | --- | --- | --- | --- | --- | --- | --- | --- | --- | --- | --- | --- | --- | --- |
| C[C@@]12CCc3occc3C1CC[C@]13CC(O)C(CCC12)C3 (some centres undefined) | 0.91 | 1.5 | 0.2 | 1.2 | 0.8 | 2.54 | 4.2 |  | 2.2 | 12.8 µM/g | 11.9 µmol/g | 1.7 | 1.52 uM min-1 (mg of protein)-1 |  |  |  |
| CC(=O)OC1C[C@@]23CCC4c5ccoc5CC[C@@]4(C)C2CCC1C3 (some centres undefined) | 0.83 | 1.3 | 0.29 | 1.1 | 1.1 | 2.24 | 5.1 | 1.83 | 1.5 | 13.3 µM/g |  | 1.8 |  | 8.3 µmol/g |  |  |
| C[C@@]12CCc3occc3C1CC[C@]13CCC(CCC12)C3 (some centres undefined) | 0.85 | 1.6 | 0.33 | 1.1 | 1.3 | 2.62 | 2.6 |  | 1.6 | 13 µM/g | 8.4 µmol/g | 1.7 | 0.95 uM min-1 (mg of protein)-1 |  |  |  |
| CC(=O)OC[C@@]1(O)C[C@@]23CCC4C5=C(CC[C@@]4(C)C2CCC1C3)OCC5 (some centres undefined) |  | 1.08 |  |  |  | 1.27 | 1 |  | 1.2 | 15.6 µM/g |  | 1.55 |  | 7.1 µmol/g |  | 0.41 uM min-1 (mg of protein)-1 |
| C[C@@]12C=Cc3occc3C1CC[C@@]13CC(CCC12)C(O)(CO)C3 (some centres undefined) | 1.4 | 3 | 0.29 | 2.1 | 1 | 4.3 | 7.3 | 2.21 | 2.1 | 13 µM/g |  | 1.5 |  | 13.1 µmol/g |  |  |
| CC1(O)C[C@@]23CCC4c5ccoc5CC[C@@]4(C)C2CCC1C3 (some centres undefined) | 0.76 | 1.4 | 0.27 | 1 | 1 | 2.26 | 3.6 |  | 1.6 | 16.3 µM/g | 8.6 µmol/g | 2.1 | 1.3 uM min-1 (mg of protein)-1 |  |  |  |

Second part, led by results:

| Specific activity (uM min-1 (mg of protein)-1) [1] | Ratio [2] | Specific activity (uM min-1 (mg of protein)-1) [5] | Ratio [7] | Ratio [10] | Specific activity (uM min-1 (mg of protein)-1) [11] | Ratio [12] | Specific activity (uM min-1 (mg of protein)-1) [14] | SMILES | Ratio (Mus musculus [3]) | SH level [4] | SH level (Mus musculus [6]) | Ratio [8] | Specific activity (Mus musculus [9]) | SH level (Mus musculus [13]) | SH level [15] | Specific activity (Mus musculus [16]) |
| --- | --- | --- | --- | --- | --- | --- | --- | --- | --- | --- | --- | --- | --- | --- | --- | --- |
| 0.92 | 1.8 | 0.24 | 1.4 | 0.8 | 2.59 | 4.5 | 1.34 | CC1(O)C[C@@]23CCC4c5ccoc5C=C[C@@]4(C)C2CCC1C3 (some centres undefined) | 1.2 |  | 7.7 µmol/g | 0.9 |  |  | 8.3 µM/g |  |
| 1.01 | 2.5 | 0.23 | 1.5 | 0.8 | 3.57 | 5.7 | 1.72 | C[C@@]12C=Cc3occc3C1CC[C@]13CC(O)C(CCC12)C3 (some centres undefined) | 1.7 |  | 10.9 µmol/g | 1.1 |  |  | 9.5 µM/g |  |
| 1.05 | 2.6 | 0.28 | 1.6 | 1 | 3.67 | 6.1 | 1.84 | C[C@@]12C=Cc3occc3C1CC[C@]13CC(=O)C(CCC12)C3 (some centres undefined) | 1.6 | 11.8 µM/g |  | 1.3 |  | 10.4 µmol/g |  |  |

— ChEMBL document CHEMBL1123806, “Effects of derivatives of kahweol and cafestol on the activity of glutathione S-transferase in mice” (1987)
